Source: PubChem BioAssay (several laboratories)
STAT3 act-1: activators of IL-6 induced STAT3 signaling. activation (% of control), % at 5.6 µM. U3A cells, IL-6 STAT3-luciferase reporter, luminescence; 100% = signal with IL-6 EC80 alone. AID 871. actives 0.91% (n = 190,000);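 active means activation above the screen-wide mean of compound activation plus 3 SD, cut at about 130% in these data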;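 further: 0% = background luminescence of wells with medium and substrate only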
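Detection: reporter luminescence signal / Assay system: STAT1-lacking human U3A cells, STAT3 luciferase reporter / Incubation: compound pre-incubation 1 h before IL-6, then 6 h stimulation at 37 °C / Control set: IL-6-only high control / Read-out: % activation relative to IL-6 control / Probe or stimulus: Interleukin-6, 33 ng/mL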
STAT1 act-1: increases IFN-gamma driven STAT1 reporter signal. NIH 3T3 STAT1-luciferase reporter, luminescence; 100% = IFN-gamma alone, no compound. activation (% of control), % at 5.5 µM. actives 2.6% (n = 200,000);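 active means activation above the screen-wide mean activation plus 3 SD, cut at about 130% in these data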;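 further: raw ratio to IFN-gamma control signal so 100% means no change and 0% no light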
NF-kB expr up: compounds increasing NF-kB expression in human neuronal cells. NF-kB reporter expression; stronger effect = higher value. fold change at 12.5 µM. actives 1.6% (n = 190,000). AID 1239; in the data active means fold change above about 3.3
APP 5'UTR act: activates APP 5'UTR luciferase reporter. activation, % at 2 µM. SH-SY5Y APP 5'UTR luciferase reporter, luminescence; zero percent = DMSO vehicle wells. AID 1276. actives 1% (n = 190,000);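 active means activation above a set limit, based on mean plus 3 SD of controls, cut at about 140% in these data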
STAT1 inh-1: reduces IFN-gamma driven STAT1 reporter signal; NIH 3T3 STAT1-luciferase reporter, luminescence; inhibition, % at 5.5 µM; actives 0.35% (n = 200,000); AID 920;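 active means inhibition above a set limit, the mean inhibition across all tested compounds plus 3 SD, cut at about 34% in these data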;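 further: 0% = IFN-gamma with DMSO and 100% = IFN-gamma with 300 µM nifuroxazide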
Pf gamet viab: inhibitors of late stage P. falciparum gametocyte viability; P. falciparum stage V gametocytes, ATP luminescence, 24 h; inhibition, % at 10.9 µM; actives 0.065% (n = 150,000);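 active means inhibition above the mean plus 3 SD of compounds within the control limits, set per campaign, cut at about 38% in these data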;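 further: 0% = DMSO wells and 100% = medium only without gametocytes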
STAT3 act-2: confirmation of STAT3 signaling activators; shares compounds with STAT3 act-1; U3A STAT3-luciferase reporter, IL-6 potentiation, luminescence; U3A cells lack STAT1; 100 means same as IL-6 alone; potentiation (% of control), % at 5.7 µM; actives 64% (n = 1,200);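 active means percent activation of the STAT3 luciferase reporter above a set limit taken from the earlier primary screen, cut at about 130% in these data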;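 further: 0% = background signal of medium plus substrate and 100% = median of IL-6 with DMSO wells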
NFkB act 2: counter-screen for STAT3 activators: NF-kappaB activation | activation (% of control), % at 5.7 µM | actives 11% (n = 1,200) | human cells, NF-kappaB reporter activation | shares compounds with STAT3 act-1; in the data active means activation above about 120%;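 further: reporter induced by TNF-alpha stimulation; 100% = median of stimulated DMSO wells and 0% = no signal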
STAT1 act-2: counter-screen for STAT3 activators: STAT1 activation. activation (% of control), % at 5.7 µM. actives 13% (n = 1,200). shares compounds with STAT3 act-1. AID 1318. NIH 3T3 STAT1-luciferase reporter, IFN-gamma, luminescence;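 active means activation above the solvent-only control well mean plus 3 SD, set per screening run, cut at about 120% in these data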;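 further: 100% = IFN-gamma with DMSO median signal so 100% means no change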
STAT1 inh-2: confirmation of STAT1 signaling inhibitors | shares compounds with STAT1 inh-1 | NIH 3T3 STAT1-luciferase reporter, IFN-gamma, luminescence | inhibition, % at 5.5 µM | actives 55% (n = 200) | AID 1263;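 active means triplicate mean inhibition exceeding the hit cutoff computed for the primary STAT1 screen, cut at about 35% in these data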;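 further: 0% = DMSO with IFN-gamma and 100% = 300 µM nifuroxazide with IFN-gamma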
NFkB inh: counter-screen for STAT1 inhibitors: NF-kappaB inhibition; actives 30% (n = 200); shares compounds with STAT1 inh-1; HEK293T NF-kB luciferase reporter, TNF-alpha induced, luminescence; inhibition, % at 5.7 µM;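 active means inhibition above the mean of solvent-only control wells plus 3 SD of those wells, cut at about 15% in these data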;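 further: 0% = DMSO with TNF-alpha and 100% = MG-132 control with TNF-alpha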
STAT3 inh STAT1c: inhibits STAT3, counter-screen to STAT1 inhibitors | shares compounds with STAT1 inh-1 | U3A cells, IL-6 STAT3 luciferase reporter, luminescence; cells lacking STAT1 | inhibition, % at 5.7 µM | actives 20% (n = 200) | AID 1310;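 active means inhibition above the mean of solvent-only control wells plus 3 SD, set per campaign, cut at about 25% in these data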;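 further: 0% = IL-6 plus DMSO and 100% = IL-6 plus nifuroxazide control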
* marks the source's active call; other numbers are inactive results; · = not tested or not shown. An excerpt weighted towards active compounds, which were near 3.9% of everything screened.

SMILES	STAT3 act-1	STAT1 act-1	NF-kB expr up	APP 5'UTR act	STAT1 inh-1	Pf gamet viab	others
CCOc1ccc(CN2CCN(C(=O)Cc3ccccc3)CC2)cc1	·	·	·	·	·	-9
Cc1cc(C)cc(N2C(=O)NC(=O)/C(=C\c3cc(C)n(C)c3C)C2=O)c1	75	100	1.4	4	-1	-12
CC1=NN(c2ccccc2)C(=O)C1/C=C1\C(=O)NC(=O)N(c2cc(C)cc(C)c2)C1=O (configuration not stated)	159*	94	1.1	7	0	·	STAT3 act-2=142*;NFkB act 2=105;STAT1 act-2=103
CC1(C(=O)O)CCCC2(C)c3cc(O)ccc3CCC12 (configuration not stated)	·	·	·	·	·	19
CN1CCN(c2c(C#N)c(C(F)(F)F)nn2C)CC1	96	97	0.98	-9	1	-11
CCCCCCOc1ccc(CN2CCN(C)CC2)cc1	88	110	1.1	144*	-11	·
Cn1cccc1/C=C1\C(=O)NC(=O)N(Cc2ccccc2)C1=O	·	·	·	·	·	21
CC(C)n1c(=O)c(C=Nc2cccc([N+](=O)[O-])c2)c(O)n(CCc2ccccc2)c1=O	137*	96	1.1	1	4	12	STAT3 act-2=139*;NFkB act 2=103;STAT1 act-2=104
C=CCn1c(O)c(/C=N/N2CCCCC2)c(=O)[nH]c1=O	·	·	·	·	·	4
CNC(=O)c1cccn(Cc2ccc(C(F)(F)F)cc2)c1=O	64	65	2.2	-5	37*	-1
CC(C)(C)n1cc(C(=O)c2ccc3ccccc3c2O)cn1	47	72	1.5	212*	30	-16
COC(=O)C1=C(c2ccc(OC)c(OC)c2)C[C@@H]2CC[C@H]1N2C(=O)NCCCOC(C)C	·	·	·	·	·	-6
C=CCNC(=S)/N=C/c1c(O)[nH]c(=O)[nH]c1=O	100	97	0.97	3	4	-17
Cn1cccc1/C=C1/C(=O)NC(=O)N(Cc2ccccc2)C1=O	135*	106	3	-25	-7	-9
CC1=NN(c2ccccc2)C(=O)/C1=C/c1c(O)[nH]c(=S)[nH]c1=O	146*	86	1.1	-3	11	·
CN1CCN(C(=O)COc2ccc(-c3nc4ccccc4s3)cc2)CC1	28	55	4.3*	135*	49*	·
Cc1cc(C(=O)N=Nc2c(O)n(C)c3ccccc23)c(C)o1	90	129*	2.2	76	-33	·
Cc1ccc(N=C(/N=C(\N)N[N+](=O)[O-])Nc2ccc(C)cc2)cc1	·	·	·	·	·	20
C[C@H]1C[C@@H](C)C(=O)[C@@H]([C@H](O)CC2CC(=O)NC(=O)C2)C1	·	23	3	-45	84*	·	STAT1 inh-2=41*;NFkB inh=76*;STAT3 inh STAT1c=91*
COC(=O)C1=C(c2c(C)noc2C)C[C@@H]2CC[C@H]1N2C(=O)NCCOc1ccc(OC)cc1	·	·	·	·	·	-10
CC1=NN(c2ccccc2)C(=O)C1/C=C1\C(=O)NC(=O)N(c2ccc(C)c(C)c2)C1=O (configuration not stated)	162*	98	0.91	-14	2	3	STAT3 act-2=130;NFkB act 2=99;STAT1 act-2=99
Cc1cccc(N/N=C(\C(N)=O)C2=NC(C)(C)Cc3ccccc32)c1	99	96	1.3	-11	4	-4
COc1ccc2c(c1O)C13CCN(C)C(C2)C1CCC(=O)C3 (configuration not stated)	·	·	·	·	·	-1
N#CSCC(=O)N1c2ccccc2CCc2ccccc21	101	96	1.1	-19	5	-26
CC1=NN(c2ccccc2)C(=O)/C1=C/c1c(O)[nH]c(=O)[nH]c1=O	143*	104	1.7	13	-4	-6	STAT3 act-2=135*;NFkB act 2=105;STAT1 act-2=104
SMILES	STAT3 act-1	STAT1 act-1	NF-kB expr up	APP 5'UTR act	STAT1 inh-1	Pf gamet viab	others
COc1ccc(CC(C)NCCc2ccc(OC)c(OC)c2)cc1 (configuration not stated)	·	·	·	·	·	-6
CN1CC(C(=O)c2ccccc2)C(C(=O)c2ccccc2)C1 (configuration not stated)	109	125	4.3*	82	-28	16
COc1ccc(-c2cc(=Nc3cccc(C(=O)O)c3)c3cc(C)ccc3o2)cc1	90	136*	2.2	139*	-42	-8
O=C1N(CN2CCOCC2)c2ccccc2C1(O)c1c[nH]c2ccccc12 (configuration not stated)	136*	102	0.98	3	-2	24	STAT3 act-2=121;NFkB act 2=100;STAT1 act-2=98
NCCc1nc2ccccc2s1	133*	97	1.1	3	5	13
CCCCn1c(=O)c(C(=O)Nc2ccsc2C(=O)OC)c(O)c2ccccc21	145*	95	1	13	6	11	STAT3 act-2=165*;NFkB act 2=112;STAT1 act-2=112
COc1ccc(/C=C2/C(=O)NC(=O)N(c3ccc(C)c(C)c3)C2=O)cc1CN1C(=O)c2ccccc2C1=O	87	93	1.1	11	8	5
Nc1ncn[nH]1	·	·	·	·	·	22
CN1CCCC(C(=O)c2ccc(-c3ccccc3)cc2)C1 (configuration not stated)	·	·	·	·	·	14
O=c1[nH]c(=S)n(C2CCCCC2)c(O)c1/C=N/N1CCOCC1	·	·	·	·	·	14
c1ccc2c(CNC3CCCCCC3)c[nH]c2c1	152*	94	1	-20	7	·	STAT3 act-2=139*;NFkB act 2=103;STAT1 act-2=93
CC1=NN(c2ccccc2)C(=O)C1/C=C1/C(=O)NC(=O)N(c2cc(C)cc(C)c2)C1=O (configuration not stated)	144*	95	1.4	3	5	·
